Measured values taken from ChEMBL document CHEMBL4043093, “2-Oxo-3, 4-dihydropyrimido[4, 5-d]pyrimidinyl derivatives as new irreversible pan fibroblast growth factor receptor (FGFR) inhibitors” (Eur J Med Chem, 2017).

Experiments:
[1] = target: Insulin receptor (Homo sapiens) (UniProt P06213); experiment: Inhibition of wild-type human partial length INSR (P997 to E1318 residues) expressed in HEK293 cells assessed as residual activity at 1000 nM after 30 mins by Kinomescan method relative to control; type: cell-based
[2] = target: Ephrin type-B receptor 4 (Homo sapiens) (UniProt P54760); experiment: Inhibition of wild-type human partial length EPHB4 (H585 to G892 residues) expressed in Escherichia coli BL21 assessed as residual activity at 1000 nM after 30 mins by Kinomescan method relative to control
[3] = target: Serine/threonine-protein kinase 25 (Homo sapiens) (UniProt O00506); experiment: Inhibition of wild-type human partial length YSK1 (V14 to H295 residues) expressed in Escherichia coli BL21 assessed as residual activity at 1000 nM after 30 mins by Kinomescan method relative to control
[4] = target: Myosin-IIIa (Homo sapiens) (UniProt Q8NEV4); experiment: Inhibition of wild-type human partial length MYO3A (M1 to K338 residues) expressed in Escherichia coli BL21 assessed as residual activity at 1000 nM after 30 mins by Kinomescan method relative to control
[5] = target: Transient receptor potential cation channel subfamily M member 6 (Homo sapiens) (UniProt Q9BX84); experiment: Inhibition of wild-type human partial length TRPM6 (Q1723 to I1998 residues) expressed in HEK293 cells assessed as residual activity at 1000 nM after 30 mins by Kinomescan method relative to control; type: cell-based
[6] = target: Dual specificity mitogen-activated protein kinase kinase 7 (Homo sapiens) (UniProt O14733); experiment: Inhibition of wild-type human full length MKK7 (M1 to R419 residues) expressed in HEK293 cells assessed as residual activity at 1000 nM after 30 mins by Kinomescan method relative to control; type: cell-based
Outline: (§1)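 Single-concentration screen at 1 µM across a 456-kinase KINOMEscan panel. The read-out is Percent Control for each kinase.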

[7] = target: Protein kinase C epsilon type (Homo sapiens) (UniProt Q02156); experiment: Inhibition of wild-type human partial length PRKCE (A378 to P737 residues) expressed in HEK293 cells assessed as residual activity at 1000 nM after 30 mins by Kinomescan method relative to control; type: cell-based
[8] = target: Receptor-interacting serine/threonine-protein kinase 1 (Homo sapiens) (UniProt Q13546); experiment: Inhibition of wild-type human partial length RIPK1 (M1 to K305 residues) expressed in Escherichia coli BL21 assessed as residual activity at 1000 nM after 30 mins by Kinomescan method relative to control
[9] = target: Ephrin type-A receptor 3 (Homo sapiens) (UniProt P29320); experiment: Inhibition of wild-type human partial length EPHA3 (D604 to K889 residues) expressed in Escherichia coli BL21 assessed as residual activity at 1000 nM after 30 mins by Kinomescan method relative to control
[10] = target: Mast/stem cell growth factor receptor Kit (Homo sapiens) (UniProt P10721); experiment: Inhibition of wild-type human partial length KIT (I571 to D952 residues) expressed in Escherichia coli BL21 assessed as residual activity at 1000 nM after 30 mins by Kinomescan method relative to control
[11] = target: Serine/threonine-protein kinase MRCK beta (Homo sapiens) (UniProt Q9Y5S2); experiment: Inhibition of wild-type human partial length MRCKB (L56 to S417 residues) expressed in Escherichia coli BL21 assessed as residual activity at 1000 nM after 30 mins by Kinomescan method relative to control
[12] = target: Mitogen-activated protein kinase 13 (Homo sapiens) (UniProt O15264); experiment: Inhibition of wild-type human full length p38-delta (M1 to L365 residues) expressed in Escherichia coli BL21 assessed as residual activity at 1000 nM after 30 mins by Kinomescan method relative to control
[13] = target: NT-3 growth factor receptor (Homo sapiens) (UniProt Q16288); experiment: Inhibition of wild-type human partial length TRKC (Q531 to G825 residues) expressed in HEK293 cells assessed as residual activity at 1000 nM after 30 mins by Kinomescan method relative to control; type: cell-based
[14] = target: Serine/threonine-protein kinase Nek5 (Homo sapiens) (UniProt Q6P3R8); experiment: Inhibition of wild-type human partial length NEK5 (M1 to M279 residues) expressed in Escherichia coli BL21 assessed as residual activity at 1000 nM after 30 mins by Kinomescan method relative to control
[15] = target: Mitogen-activated protein kinase kinase kinase 13 (Homo sapiens) (UniProt O43283); experiment: Inhibition of wild-type human full length LZK (M1 to W966 residues) expressed in HEK293 cells assessed as residual activity at 1000 nM after 30 mins by Kinomescan method relative to control; type: cell-based; outline: as §1
[16] = system: Phosphatidylinositol 4,5-bisphosphate 3-kinase catalytic subunit alpha isoform (Homo sapiens), P42336 [H1047Y]; experiment: Inhibition of human partial length PIK3CA H1047Y mutant (R108 to N1068 residues) expressed in HEK293 cells assessed as residual activity at 1000 nM after 30 mins by Kinomescan method relative to control; type: cell-based
Outline: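 KINOMEscan binding panel of 456 kinases, with the test compound at a single concentration of 1 µM. Read-out is Percent Control.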

[17] = target: Ribosomal protein S6 kinase alpha-4 (Homo sapiens) (UniProt O75676); experiment: Inhibition of wild-type human partial length N-terminal RPS6KA4 kinase domain 1 expressed in Escherichia coli BL21 assessed as residual activity at 1000 nM after 30 mins by Kinomescan method relative to control
[18] = target: Microtubule-associated serine/threonine-protein kinase 1 (Homo sapiens) (UniProt Q9Y2H9); experiment: Inhibition of wild-type human partial length MAST1 (S346 to V730 residues) expressed in HEK293 cells assessed as residual activity at 1000 nM after 30 mins by Kinomescan method relative to control; type: cell-based
[19] = system: Tyrosine-protein kinase ABL1 (Homo sapiens), P00519 [Q252H]; experiment: Inhibition of human phosphorylated ABL1 Q252H mutant expressed in HEK293 cells assessed as residual activity at 1000 nM after 30 mins by Kinomescan method relative to control; type: cell-based
Outline: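 Single-point screen at a fixed 1 µM, run within a 456-kinase DiscoveRx KINOMEscan panel. Each kinase's read-out is Percent Control, i.e. signal relative to a control without compound. Hits were scored by a Percent Control < 35 cut-off, and an S(35) selectivity score was calculated across the non-mutant kinases.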

[20] = target: 3-phosphoinositide-dependent protein kinase 1 (Homo sapiens) (UniProt O15530); experiment: Inhibition of wild-type human full length PDPK1 (M1 to Q556 residues) expressed in Escherichia coli BL21 assessed as residual activity at 1000 nM after 30 mins by Kinomescan method relative to control; outline: as §1
[21] = target: Eukaryotic translation initiation factor 2-alpha kinase 1 (Homo sapiens) (UniProt Q9BQI3); experiment: Inhibition of wild-type human partial length EIF2AK1 (Q147 to E603 residues) expressed in HEK293 cells assessed as residual activity at 1000 nM after 30 mins by Kinomescan method relative to control; type: cell-based

Mitogen-activated protein kinase kinase kinase 13 (Homo sapiens), sequence (O43283 whole entry, the tested form may be a part, canonical isoform): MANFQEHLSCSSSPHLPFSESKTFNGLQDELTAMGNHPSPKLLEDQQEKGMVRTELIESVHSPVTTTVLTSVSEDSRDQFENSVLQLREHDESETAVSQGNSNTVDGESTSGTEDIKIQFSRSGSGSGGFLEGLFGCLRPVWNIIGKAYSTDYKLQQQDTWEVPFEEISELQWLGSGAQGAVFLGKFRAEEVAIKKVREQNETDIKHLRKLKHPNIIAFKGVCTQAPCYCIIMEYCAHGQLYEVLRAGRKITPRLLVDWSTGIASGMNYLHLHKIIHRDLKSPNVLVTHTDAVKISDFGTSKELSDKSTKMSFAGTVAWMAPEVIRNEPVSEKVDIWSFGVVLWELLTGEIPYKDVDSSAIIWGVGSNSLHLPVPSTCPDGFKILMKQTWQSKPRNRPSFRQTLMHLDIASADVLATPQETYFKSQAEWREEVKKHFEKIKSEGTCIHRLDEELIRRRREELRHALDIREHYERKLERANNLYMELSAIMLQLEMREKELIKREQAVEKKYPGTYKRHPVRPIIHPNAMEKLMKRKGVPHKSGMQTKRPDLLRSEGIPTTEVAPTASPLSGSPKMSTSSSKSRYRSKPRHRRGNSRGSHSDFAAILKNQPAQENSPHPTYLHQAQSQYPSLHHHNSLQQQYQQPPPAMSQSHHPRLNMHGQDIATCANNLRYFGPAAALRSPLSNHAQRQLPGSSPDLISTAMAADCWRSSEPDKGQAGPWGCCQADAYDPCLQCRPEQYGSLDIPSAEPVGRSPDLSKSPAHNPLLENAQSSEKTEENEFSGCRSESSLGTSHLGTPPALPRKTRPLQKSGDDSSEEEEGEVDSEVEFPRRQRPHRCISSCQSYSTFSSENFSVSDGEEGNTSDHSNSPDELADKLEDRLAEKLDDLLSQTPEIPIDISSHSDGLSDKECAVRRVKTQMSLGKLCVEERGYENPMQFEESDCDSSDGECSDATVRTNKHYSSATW
Dual specificity mitogen-activated protein kinase kinase 7 (Homo sapiens), sequence (O14733 whole entry, the tested form may be a part): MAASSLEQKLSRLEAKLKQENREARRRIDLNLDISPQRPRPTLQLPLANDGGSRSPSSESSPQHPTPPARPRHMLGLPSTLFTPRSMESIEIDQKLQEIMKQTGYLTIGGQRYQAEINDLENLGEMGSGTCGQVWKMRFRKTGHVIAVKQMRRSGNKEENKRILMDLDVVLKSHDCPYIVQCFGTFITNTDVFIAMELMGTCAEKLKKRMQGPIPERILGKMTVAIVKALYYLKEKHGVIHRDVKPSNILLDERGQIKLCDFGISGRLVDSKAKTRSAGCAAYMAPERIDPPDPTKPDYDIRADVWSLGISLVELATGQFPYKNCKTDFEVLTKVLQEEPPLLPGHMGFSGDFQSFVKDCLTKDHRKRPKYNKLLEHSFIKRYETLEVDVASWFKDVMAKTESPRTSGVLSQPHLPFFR
Ephrin type-A receptor 3 (Homo sapiens), sequence (P29320 whole entry, the tested form may be a part): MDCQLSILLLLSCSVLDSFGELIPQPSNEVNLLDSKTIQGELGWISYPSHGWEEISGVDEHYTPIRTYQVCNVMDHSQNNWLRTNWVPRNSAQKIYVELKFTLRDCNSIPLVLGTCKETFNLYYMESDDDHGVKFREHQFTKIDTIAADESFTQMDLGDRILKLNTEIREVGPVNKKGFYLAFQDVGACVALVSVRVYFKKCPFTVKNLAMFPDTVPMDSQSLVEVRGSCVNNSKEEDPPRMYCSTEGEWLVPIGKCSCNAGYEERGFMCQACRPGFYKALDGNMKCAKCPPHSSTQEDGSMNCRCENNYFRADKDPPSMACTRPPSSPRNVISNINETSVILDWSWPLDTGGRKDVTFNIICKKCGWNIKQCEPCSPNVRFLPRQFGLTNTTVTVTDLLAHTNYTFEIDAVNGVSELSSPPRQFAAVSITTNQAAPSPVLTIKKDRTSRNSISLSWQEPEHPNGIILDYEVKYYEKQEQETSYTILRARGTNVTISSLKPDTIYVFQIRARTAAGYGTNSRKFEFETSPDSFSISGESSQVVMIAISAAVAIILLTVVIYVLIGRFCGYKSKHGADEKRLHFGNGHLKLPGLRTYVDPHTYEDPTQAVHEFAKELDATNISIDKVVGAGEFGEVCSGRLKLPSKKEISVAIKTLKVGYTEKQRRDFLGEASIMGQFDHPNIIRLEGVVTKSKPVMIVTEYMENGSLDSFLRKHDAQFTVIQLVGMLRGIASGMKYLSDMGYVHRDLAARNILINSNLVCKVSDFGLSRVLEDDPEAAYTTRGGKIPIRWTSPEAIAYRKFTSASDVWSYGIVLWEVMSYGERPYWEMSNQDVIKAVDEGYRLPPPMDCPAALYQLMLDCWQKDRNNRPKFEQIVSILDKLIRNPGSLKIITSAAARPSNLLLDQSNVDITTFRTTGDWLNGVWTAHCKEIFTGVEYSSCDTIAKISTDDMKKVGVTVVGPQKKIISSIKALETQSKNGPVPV
Receptor-interacting serine/threonine-protein kinase 1 (Homo sapiens), sequence (Q13546 whole entry, the tested form may be a part): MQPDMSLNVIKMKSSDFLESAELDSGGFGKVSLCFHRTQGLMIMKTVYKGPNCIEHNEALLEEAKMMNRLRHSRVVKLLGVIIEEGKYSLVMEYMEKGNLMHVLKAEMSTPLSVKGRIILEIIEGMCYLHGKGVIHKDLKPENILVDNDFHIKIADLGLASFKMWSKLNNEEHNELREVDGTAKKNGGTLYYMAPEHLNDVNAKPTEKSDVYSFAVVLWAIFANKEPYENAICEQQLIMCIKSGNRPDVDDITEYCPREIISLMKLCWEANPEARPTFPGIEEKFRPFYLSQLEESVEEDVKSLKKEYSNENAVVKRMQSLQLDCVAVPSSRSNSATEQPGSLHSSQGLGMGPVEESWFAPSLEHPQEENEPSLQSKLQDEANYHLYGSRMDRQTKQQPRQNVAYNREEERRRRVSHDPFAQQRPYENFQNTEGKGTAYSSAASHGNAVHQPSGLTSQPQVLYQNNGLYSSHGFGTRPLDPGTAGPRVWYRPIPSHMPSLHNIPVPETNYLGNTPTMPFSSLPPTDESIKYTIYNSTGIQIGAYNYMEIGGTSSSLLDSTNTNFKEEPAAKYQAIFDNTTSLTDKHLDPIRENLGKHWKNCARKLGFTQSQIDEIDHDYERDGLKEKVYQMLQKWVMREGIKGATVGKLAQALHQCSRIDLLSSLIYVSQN
Mast/stem cell growth factor receptor Kit (Homo sapiens), sequence (P10721 whole entry, the tested form may be a part): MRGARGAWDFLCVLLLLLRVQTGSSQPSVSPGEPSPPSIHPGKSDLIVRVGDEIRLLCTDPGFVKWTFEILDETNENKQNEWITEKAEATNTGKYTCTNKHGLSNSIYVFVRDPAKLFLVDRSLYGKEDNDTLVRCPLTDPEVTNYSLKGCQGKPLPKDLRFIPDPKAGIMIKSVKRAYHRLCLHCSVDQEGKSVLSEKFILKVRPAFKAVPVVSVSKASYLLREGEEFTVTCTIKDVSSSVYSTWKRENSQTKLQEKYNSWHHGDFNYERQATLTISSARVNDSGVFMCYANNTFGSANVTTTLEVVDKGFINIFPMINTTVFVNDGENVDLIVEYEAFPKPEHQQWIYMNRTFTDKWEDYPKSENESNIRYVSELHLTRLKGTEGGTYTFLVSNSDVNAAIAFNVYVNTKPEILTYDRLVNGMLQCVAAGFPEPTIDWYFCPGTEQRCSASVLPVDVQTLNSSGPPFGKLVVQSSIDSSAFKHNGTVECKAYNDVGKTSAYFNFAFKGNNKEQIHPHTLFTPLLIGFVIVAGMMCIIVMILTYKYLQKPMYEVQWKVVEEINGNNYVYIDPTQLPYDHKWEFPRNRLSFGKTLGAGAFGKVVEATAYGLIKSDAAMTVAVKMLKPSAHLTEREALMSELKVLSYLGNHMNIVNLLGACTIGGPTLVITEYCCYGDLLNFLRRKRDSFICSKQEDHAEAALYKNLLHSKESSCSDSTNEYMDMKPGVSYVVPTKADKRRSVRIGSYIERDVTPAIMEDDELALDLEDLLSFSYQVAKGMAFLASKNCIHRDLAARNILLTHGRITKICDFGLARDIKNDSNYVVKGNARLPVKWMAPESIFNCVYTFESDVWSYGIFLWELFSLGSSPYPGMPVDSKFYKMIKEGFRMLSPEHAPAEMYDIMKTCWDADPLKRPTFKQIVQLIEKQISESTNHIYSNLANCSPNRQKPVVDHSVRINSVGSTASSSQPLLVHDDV
Ephrin type-B receptor 4 (Homo sapiens), sequence (P54760 whole entry, the tested form may be a part): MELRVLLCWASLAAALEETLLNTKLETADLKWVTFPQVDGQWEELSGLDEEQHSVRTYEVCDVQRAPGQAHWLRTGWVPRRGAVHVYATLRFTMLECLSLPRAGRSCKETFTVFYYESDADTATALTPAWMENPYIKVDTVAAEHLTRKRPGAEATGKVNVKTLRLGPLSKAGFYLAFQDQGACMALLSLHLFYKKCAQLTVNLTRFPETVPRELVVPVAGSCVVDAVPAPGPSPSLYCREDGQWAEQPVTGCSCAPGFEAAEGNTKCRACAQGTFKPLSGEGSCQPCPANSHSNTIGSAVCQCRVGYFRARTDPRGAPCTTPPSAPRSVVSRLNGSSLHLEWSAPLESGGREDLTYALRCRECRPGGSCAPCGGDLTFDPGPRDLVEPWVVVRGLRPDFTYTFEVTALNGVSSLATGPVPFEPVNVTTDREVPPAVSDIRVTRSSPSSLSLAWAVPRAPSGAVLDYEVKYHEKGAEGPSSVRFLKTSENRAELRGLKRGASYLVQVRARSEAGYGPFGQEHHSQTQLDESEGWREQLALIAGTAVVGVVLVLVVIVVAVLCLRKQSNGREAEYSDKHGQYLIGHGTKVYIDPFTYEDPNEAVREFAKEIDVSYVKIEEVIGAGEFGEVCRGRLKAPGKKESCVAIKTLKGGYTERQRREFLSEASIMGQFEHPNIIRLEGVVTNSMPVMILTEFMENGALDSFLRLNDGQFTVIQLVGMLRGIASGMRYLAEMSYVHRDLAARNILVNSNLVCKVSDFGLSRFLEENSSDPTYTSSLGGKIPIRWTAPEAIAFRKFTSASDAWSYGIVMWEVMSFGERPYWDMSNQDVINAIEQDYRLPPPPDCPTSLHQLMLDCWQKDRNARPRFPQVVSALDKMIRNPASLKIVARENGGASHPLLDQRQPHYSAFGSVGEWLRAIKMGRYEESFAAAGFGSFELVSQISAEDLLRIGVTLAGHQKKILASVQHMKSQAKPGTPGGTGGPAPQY

## COc1cc(OC)c(Cl)c(N2Cc3cnc(Nc4ccc(F)cc4)nc3N(C3CCN(C(=O)/C=C/CN(C)C)CC3)C2=O)c1Cl
[1]
  Activity: 87%
[2]
  Activity: 100%
[3]
  Activity: 97%
[4]
  Activity: 96%
[5]
  Activity: 100%
[6]
  Activity: 100%
[7]
  Activity: 89%
[8]
  Activity: 100%
[9]
  Activity: 100%
[10]
  Activity: 19%
[11]
  Activity: 100%
[12]
  Activity: 90%
[13]
  Activity: 100%
[14]
  Activity: 14%
[15]
  Activity: 100%
[16]
  Activity: 100%
[17]
  Activity: 97%
[18]
  Activity: 90%
[19]
  Activity: 31%
[20]
  Activity: 67%
[21]
  Activity: 100%
